Results: ChEMBL document CHEMBL4270486, “Anti-inflammatory Activity of Natural Geranylated Flavonoids: Cyclooxygenase and Lipoxygenase Inhibitory Properties and Proteomic Analysis” (J Nat Prod, 2017)
Active and inactive are the calls of the source. The rule behind the calls is not given here.

Key:
[1] = target: T1, Polyunsaturated fatty acid 5-lipoxygenase (Homo sapiens) (UniProt P09917); experiment: Inhibition of human recombinant 5-LOX assessed as reduction in leukotriene B4 production at 20 uM pre-incubated for 10 mins before arachidonic acid addition and measured after 10 mins by ELISA
T1 sequence (whole entry): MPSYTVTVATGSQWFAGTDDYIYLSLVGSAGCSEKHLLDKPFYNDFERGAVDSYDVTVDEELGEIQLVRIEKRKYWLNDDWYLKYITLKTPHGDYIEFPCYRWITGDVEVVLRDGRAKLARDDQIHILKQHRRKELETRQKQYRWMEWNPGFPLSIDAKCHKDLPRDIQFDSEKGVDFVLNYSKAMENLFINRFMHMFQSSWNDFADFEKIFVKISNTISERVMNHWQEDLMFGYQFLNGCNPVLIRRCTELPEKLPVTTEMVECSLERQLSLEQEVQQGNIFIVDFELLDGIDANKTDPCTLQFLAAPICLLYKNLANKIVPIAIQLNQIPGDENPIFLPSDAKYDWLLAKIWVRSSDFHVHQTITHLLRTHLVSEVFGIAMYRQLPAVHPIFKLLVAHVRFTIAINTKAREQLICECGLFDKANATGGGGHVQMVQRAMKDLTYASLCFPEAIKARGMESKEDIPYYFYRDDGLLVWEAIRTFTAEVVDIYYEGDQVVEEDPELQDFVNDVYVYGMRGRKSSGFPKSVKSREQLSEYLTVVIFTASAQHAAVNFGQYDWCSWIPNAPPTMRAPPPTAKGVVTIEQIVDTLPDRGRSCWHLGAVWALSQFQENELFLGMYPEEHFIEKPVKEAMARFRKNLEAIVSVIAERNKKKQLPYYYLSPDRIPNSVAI
Method in brief: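 Human recombinant 5-LOX, 1 unit/reaction, in PBS pH 7.4 containing 1 mM Na2EDTA and 200 μM ATP. Test compound in DMSO incubated 10 min at 4 °C. Reaction started with CaCl2 and arachidonic acid, 10 min at 37 °C, stopped with formic acid. LTB4 measured by ELISA (A405). […] Screening at 20 μM; ≥3 experiments, duplicate wells.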

[2] = target: T2, Polyunsaturated fatty acid 5-lipoxygenase (Homo sapiens, UniProt P09917); experiment: Inhibition of human recombinant 5-LOX assessed as reduction in leukotriene B4 production pre-incubated for 10 mins before arachidonic acid addition and measured after 10 mins by ELISA
T2 sequence (P09917 whole entry): T1 sequence (whole entry)
Method in brief: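 Human recombinant 5-LOX, 1 unit/reaction, in PBS pH 7.4 containing 1 mM Na2EDTA and 200 μM ATP. Test compound in DMSO incubated 10 min at 4 °C. Reaction started with CaCl2 and arachidonic acid, 10 min at 37 °C, stopped with formic acid. LTB4 measured by ELISA (A405). Screening at 20 μM; ≥3 experiments, duplicate wells.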

[3] = target: T3, Prostaglandin G/H synthase 1 (Ovis aries, UniProt P05979); experiment: Inhibition of ram seminal vesicle COX1 assessed as reduction in PGE2 formation pre-incubated for 5 mins before arachidonic acid addition and measured after 20 mins by ELISA
T3 sequence (P05979 whole entry): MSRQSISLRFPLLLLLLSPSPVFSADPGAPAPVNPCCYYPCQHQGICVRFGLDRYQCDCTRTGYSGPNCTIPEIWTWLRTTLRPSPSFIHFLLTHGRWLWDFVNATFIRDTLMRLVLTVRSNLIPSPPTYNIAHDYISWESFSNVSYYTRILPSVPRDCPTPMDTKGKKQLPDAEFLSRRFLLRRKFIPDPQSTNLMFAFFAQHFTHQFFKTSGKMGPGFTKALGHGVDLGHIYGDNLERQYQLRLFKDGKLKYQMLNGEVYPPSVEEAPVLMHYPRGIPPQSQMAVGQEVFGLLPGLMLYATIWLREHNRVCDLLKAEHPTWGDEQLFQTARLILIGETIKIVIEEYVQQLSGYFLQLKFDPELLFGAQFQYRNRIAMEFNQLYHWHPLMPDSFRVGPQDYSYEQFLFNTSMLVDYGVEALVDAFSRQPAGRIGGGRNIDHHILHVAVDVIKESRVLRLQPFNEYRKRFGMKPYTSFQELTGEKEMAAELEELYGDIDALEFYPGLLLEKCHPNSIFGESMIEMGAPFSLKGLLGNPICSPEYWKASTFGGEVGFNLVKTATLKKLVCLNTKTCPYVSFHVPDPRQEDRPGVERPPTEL
Method in brief: (§1)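 COX-1 from ram seminal vesicles (1 unit) or human recombinant COX-2 (0.5 unit) in 100 mM Tris pH 8.0 with 5 μM hematin, 18 mM L-epinephrine and 50 μM Na2EDTA. Compound in DMSO preincubated 5 min at room temperature. Arachidonic acid added, 20 min at 37 °C, stopped with formic acid. PGE2 by ELISA (A405).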

[4] = target: T4, Prostaglandin G/H synthase 2 (Homo sapiens, UniProt P35354); experiment: Inhibition of human recombinant COX2 assessed as reduction in PGE2 formation pre-incubated for 5 mins before arachidonic acid addition and measured after 20 mins by ELISA
T4 sequence (P35354 whole entry): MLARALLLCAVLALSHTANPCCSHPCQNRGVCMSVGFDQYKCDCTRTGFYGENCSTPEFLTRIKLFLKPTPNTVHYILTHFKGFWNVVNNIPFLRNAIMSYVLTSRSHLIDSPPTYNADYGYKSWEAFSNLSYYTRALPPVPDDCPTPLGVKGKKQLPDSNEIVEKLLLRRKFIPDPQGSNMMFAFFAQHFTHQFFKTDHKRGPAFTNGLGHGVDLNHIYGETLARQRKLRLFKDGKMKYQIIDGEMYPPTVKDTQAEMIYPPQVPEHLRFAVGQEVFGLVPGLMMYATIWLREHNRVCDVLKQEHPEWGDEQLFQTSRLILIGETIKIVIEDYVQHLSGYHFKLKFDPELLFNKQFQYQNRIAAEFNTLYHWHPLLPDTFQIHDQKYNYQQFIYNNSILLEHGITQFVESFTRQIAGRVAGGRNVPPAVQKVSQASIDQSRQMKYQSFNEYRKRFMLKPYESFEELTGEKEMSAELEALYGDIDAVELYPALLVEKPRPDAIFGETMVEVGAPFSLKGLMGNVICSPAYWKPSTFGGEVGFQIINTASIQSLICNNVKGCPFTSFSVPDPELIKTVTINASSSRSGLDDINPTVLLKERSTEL

[5] = target: T5, Prostaglandin G/H synthase 2 (Homo sapiens) (UniProt P35354); experiment: Inhibition of human recombinant COX2 assessed as reduction in PGE2 formation at 20 uM pre-incubated for 5 mins before arachidonic acid addition and measured after 20 mins by ELISA; method in brief: as §1
T5 sequence (whole entry): T4 sequence (P35354 whole entry)

[6] = Selectivity index, ratio of IC50 for ram seminal vesicle COX1 to IC50 for human recombinant COX2
THP-1 [7] = experiment: Increase in COX2 protein expression in LPS-stimulated human THP1 cells at 2 uM by proteomic analysis relative to untreated control; assay type: functional
Method in brief: (§2)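 THP-1 monocytes in RPMI 1640 with 10% FBS and 2 mM L-glutamine, differentiated to macrophages with phorbol myristate acetate, then 24 h serum-free. Pretreatment 1 h with compound in DMSO (2 μM final) or DMSO alone, then LPS (E. coli 0111:B4, 1.0 μg/mL) for 24 h. Filter-aided trypsin digestion, iTRAQ 4-plex labelling, LC-MS/MS. Five biological replicates pooled per group.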

THP-1 [8] = experiment: Inhibition of LPS-induced increase in TNFalpha protein expression in LPS-stimulated human THP1 cells at 2 uM by proteomic analysis relative to untreated control; assay type: functional, cell-based; method in brief: as §2
THP-1 [9] = experiment: Inhibition of LPS-induced increase in IL1 protein expression in LPS-stimulated human THP1 cells at 2 uM by proteomic analysis relative to untreated control; assay type: functional, cell-based; method in brief: as §2
THP-1 [10] = experiment: Inhibition of LPS-induced increase in CCL1 protein expression in LPS-stimulated human THP1 cells at 2 uM by proteomic analysis relative to untreated control; assay type: functional, cell-based; method in brief: as §2
THP-1 [11] = experiment: Inhibition of LPS-induced increase in CCL5 protein expression in LPS-stimulated human THP1 cells at 2 uM by proteomic analysis relative to untreated control; assay type: functional, cell-based; method in brief: as §2
THP-1 [12] = experiment: Inhibition of LPS-induced increase in CXCL1 protein expression in LPS-stimulated human THP1 cells at 2 uM by proteomic analysis relative to untreated control; assay type: functional, cell-based; method in brief: as §2
THP-1 [13] = experiment: Inhibition of LPS-induced decrease in VIP2 protein expression in LPS-stimulated human THP1 cells at 2 uM by proteomic analysis relative to untreated control; assay type: functional, cell-based; method in brief: as §2
THP-1 [14] = experiment: Increase in COX2 protein expression in human THP1 cells at 2 uM by proteomic analysis relative to untreated control; assay type: ADME, cell-based; conditions: thp-1, 2 µM; method in brief: as §2
THP-1 [15] = experiment: Increase in RNF207 protein expression in human THP1 cells at 2 uM by proteomic analysis relative to untreated control; assay type: ADME, cell-based; conditions: read-out: FC; method in brief: as §2
THP-1 [16] = experiment: Increase in TX1B3 protein expression in human THP1 cells at 2 uM by proteomic analysis relative to untreated control; assay type: ADME, cell-based; conditions: read-out: FC; method in brief: as §2
[17] = target: T1, Polyunsaturated fatty acid 5-lipoxygenase (Homo sapiens); experiment: Potency index, ratio of IC50 for zileuton to IC50 for test compound fior inhibition of human recombinant 5-LOX assessed as reduction in leukotriene B4 production pre-incubated for 10 mins before arachidonic acid addition and measured after 10 mins by ELISA

Compound | inhibition [1] | IC50 [2] [µM] | IC50 [3] [µM] | IC50 [4] [µM] | inhibition [5] | Ratio IC50 [6] | further results
CC(C)=CCC/C(C)=C/Cc1c(O)cc2occc(=O)c2c1O | Active | 2.46 |  |  |  |  | 
COc1cc([C@@H]2CC(=O)c3c(cc4c(c3O)C=CC(C)(CCC=C(C)C)O4)O2)ccc1O (some centres not stated) |  |  | 26.3 | 9.5 | Active | 2.8 | 
CC(C)=CCC/C(C)=C/Cc1c(O)cc2c(c1O)C(=O)C[C@@H](c1ccc(O)c(O)c1)O2 [NYMPHAEOL A] | Active | 0.05 | 1.8 | 4.2 | Active |  | fold change (FC) (THP-1 [7]): 1.55; inhibition (THP-1 [8]): Active; inhibition (THP-1 [9]): Active; inhibition (THP-1 [10]): Active; inhibition (THP-1 [11]): Active; inhibition (THP-1 [12]): Active; inhibition (THP-1 [13]): Active; Activity (THP-1 [14]): Non-Toxic; fold induction at 2 µM (THP-1 [15]): 2.09; fold induction at 2 µM (THP-1 [16]): 1.88
CC(C)=CCC/C(C)=C/Cc1c(O)cc2c(c1O)C(=O)C[C@@H](c1ccc(O)cc1)O2 [BONANNIONE A] |  |  | 3.7 | 6 | Active | 0.62 | 
COc1cc([C@@H]2CC(=O)c3c(cc(O)c(C/C=C(\C)CCC=C(C)C)c3O)O2)cc(O)c1O | Active | 0.06 | 3.3 | 10.6 | Active | 0.31 | Ratio IC50 [17]: 10
COc1cc([C@@H]2CC(=O)c3c(cc(O)c(C/C=C(\C)CCC=C(C)C)c3O)O2)cc(OC)c1O | Active | 0.38 |  |  |  |  | 
COc1cc(C2CC(=O)c3c(cc4c(c3O)C=CC(C)(CCC=C(C)C)O4)O2)cc(OC)c1O (configuration not stated) | Active | 0.37 |  |  |  |  | 
CC(C)=CCCC1(C)C=Cc2c(cc3c(c2O)C(=O)C[C@@H](c2cc(O)cc(O)c2)O3)O1 (some centres not stated) | Active | 0.35 |  |  |  |  | 
COc1cc([C@@H]2CC(=O)c3c(cc(O)c(C/C=C(\C)CCC=C(C)C)c3O)O2)cc(O)c1OC |  |  | 4.2 | 6.4 | Active | 0.66 | 
